This excerpt belongs to a sample that is enriched for hits.
CHOP inhibitor: inhibitors of CHOP induction in ER stress response; hit rate 3.8% among 220,000; inhibition, % at 10 µM; AID 2732; CHO-K1 CHOP-promoter luciferase, tunicamycin-induced, 15-18 h;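 active = compounds that reduced the stress-induced luciferase reporter signal by more than about 70% of percent inhibition, limit read from the data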;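 note: 0% = tunicamycin plus vehicle and 100% = wells without tunicamycin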
iPSC survival up: enhancers of human iPSC single-cell survival; hiPSC single-cell survival, ATPlite luminescence; 100% = ROCK inhibitor wells, 0% = DMSO; survival enhancement, % at 20 µM; hit rate 0.044% among 360,000; in the data active = survival enhancement above about 18%;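 note: cells exposed to compounds for 16 hours before the ATP read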
UPR CHOP act: activators of apoptotic arm of unfolded protein response (CHOP). CHO-CHOP luciferase reporter, UPR activation, luminescence; percent of tunicamycin response over DMSO baseline. activation, % at 10 µM. hit rate 0.34% among 330,000. AID 449763;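 active = at 10 µM dose, activation of 40% or more, normalized to positive control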;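 note: 100% = tunicamycin at 10 µg/mL and 0% = DMSO alone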
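Assay system: CHO-CHOP cells, stable luciferase reporter of PERK-eIF2a-CHOP signalling / Buffer or medium: F12 plus 10% serum / Compound dosing: one dose, 10 µM in 0.5% DMSO / Times: 6 h compound treatment, 37 °C / Technique: luciferase luminescence / Read-out: % reporter activation, DMSO baseline versus tunicamycin full activation / Benchmarks: tunicamycin and DMSO controls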
H9c2 protect: myocardial damage modulation in H9c2 cells; H9c2 cardiomyocytes, H2O2 injury protection, ATPLite, 2 h; protection from H2O2 cell death, % at 20 µM; hit rate 0.63% among 360,000; AID 588492;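 active = compounds giving at least 50% protection of heart cells from peroxide-induced death in the single-dose screen, raw or plate-pattern-corrected value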;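 note: 0% = DMSO wells with peroxide and 100% = DMSO wells without peroxide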
XBP1 UPR activ: adaptive UPR (XBP1) activation. activation, % at 20 µM. hit rate 0.33% among 330,000. CHO-XBP1 luciferase reporter, IRE1-XBP1 UPR activation, luminescence; percent of tunicamycin response, DMSO as zero. AID 463104;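 active = versus positive control, 20 µM dose yields 30% or more activation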;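 note: 100% = tunicamycin at 10 µg/mL and 0% = DMSO only wells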
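incubation = overnight seeding at 37 °C, 6 h compound treatment at 37 °C | assay system = CHO-XBP1 cells stably carrying IRE1-XBP1-driven luciferase reporter | input = 1000 cells per well | detection = luciferase luminescence | dosing = single point, 20 µM final compound, 1% DMSO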
CHOP inh conf: confirmation of CHOP induction inhibitors | shares compounds with CHOP inhibitor | CHO-CHOP promoter luciferase reporter, tunicamycin-induced, luminescence | inhibition, % at 10 µM | hit rate 45% among 2,100;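 active = mean of three repeat readings of reporter signal inhibition above a set limit, cut at about 70% in these data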;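 note: 0% = tunicamycin plus vehicle and 100% = wells lacking tunicamycin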
Numbers without * were called inactive; nt = not tested or not shown.

SMILES	CHOP inhibitor	iPSC survival up	UPR CHOP act	H9c2 protect	XBP1 UPR activ	CHOP inh conf
CS(=O)(=O)c1ccc(C(=O)OCC(=O)NC(=O)C2CCCCC2)cc1[N+](=O)[O-]	97.0*	-1.4	18.8	-16.8	-10.7	9.6
Cc1ccc(Sc2ncnc3onc(C)c23)cc1	26.3	-1.5	7.5	10.6	3.2	nt
N#C/C(=C\c1cn(Cc2ccccc2)c2ccccc12)C(=O)NCc1ccco1	56.2	-0.3	1.6	0.3	-1.3	nt
CCOC(=O)Cc1csc(NC(=O)NC2(C(F)(F)F)Oc3cc(Cl)c(Cl)cc3O2)n1	102.3*	-0.8	-1.7	56.7*	7.2	110.0*
CCc1nnc(NC(=O)c2ccc(S(=O)(=O)N3CCN(Cc4ccccc4)CC3)cc2)s1	97.1*	4.5	-1.4	-0.3	-2.7	1.0
N#C/C(=C\c1ccc([N+](=O)[O-])o1)c1nc2ccccc2[nH]1	106.5*	nt	-8.4	nt	-6.4	127.1*
C[C@H](NC(=O)c1[nH]cnc1C(=O)Nc1ccc(Cl)cc1)C(=O)OC(C)(C)C	104.5*	2.4	0.8	8.8	-2.2	91.3*
CC1(C(=O)NS(=O)(=O)c2cccc(F)c2)CCN1C(=O)CCC1CCCC1 (stereo not given)	nt	0.0	nt	10.6	nt	nt
CCOc1ccc(N2C(=O)CC(SC(=NC)Nc3cccc(F)c3)C2=O)cc1 (stereo not given)	9.4	-2.1	-1.2	-1.5	-3.2	nt
Cc1ccc(C(=C2C3C=CC2C2C(=O)NC(=O)C32)c2ccc(C)cc2)cc1 (stereo not given)	107.9*	-0.5	-0.1	-18.0	-1.9	14.0
O=C(Nc1cccc(Cl)c1Cl)c1cc(S(=O)(=O)NCCc2ccccc2)ccc1F	97.2*	1.1	-0.3	-9.7	-1.8	88.4*
COc1ccc(-n2c(-c3cc(-c4ccccc4)sc3N)n[nH]c2=S)cc1	99.5*	2.6	1.4	5.9	1.4	7.5
CCC(=O)N1CCCC(C)(C(=O)Nc2nccc3ccccc23)C1 (stereo not given)	nt	-2.2	nt	2.6	nt	nt
CC(=O)Oc1ccc(Cn2c(C)c(C(=O)NCCC#N)sc2=O)cc1	nt	0.2	nt	5.6	nt	nt
Cc1ccccc1C=O	nt	0.5	6.7	4.8	-0.8	nt
COc1cc(NC(=O)C(C)Oc2ccccc2)c(OC)cc1NC(=O)c1ccccc1 (stereo not given)	nt	-0.4	-1.7	20.0	-2.8	nt
CC(C)Cc1ccc(C(C)C(=O)Nc2nccs2)cc1 (stereo not given)	96.2*	-1.5	0.2	-7.5	0.3	94.1*
NC(=S)N=Nc1c(O)[nH]c2c(Br)cc(Br)cc12	98.2*	1.4	1.7	30.5	-1.5	7.0
O=c1[nH]c2ccc(Cl)cc2c(-c2ccccc2)c1SC(=S)N1CCOCC1	98.9*	-0.8	-1.5	39.7	-1.2	35.8
O=C(c1ccccc1)n1c2ccccc2c(=O)n1-c1ccccc1CCl	nt	0.5	nt	0.6	nt	nt
Cc1cc(O)ccc1-c1ccc2nncn2c1	nt	1.3	nt	1.3	nt	nt
O=C1NC[C@H](CCCCN2C[C@H](Cc3ccc(O)cc3)N(CC3CCCCC3)C(=O)C2=O)N(CC2CCCCC2)C1=O	nt	-0.3	nt	nt	nt	nt
COC(=O)C1CCN(C2CN(Cc3ccc(F)cc3)S(=O)(=O)C2)CC1 (stereo not given)	nt	0.4	nt	4.7	nt	nt
OCCCNc1cc(-c2ccnc(Nc3cccc(Cl)c3)n2)ccn1	102.6*	-1.3	2.2	16.7	-4.7	106.9*
C[C@@H]1CN([C@H](C)CO)C(=O)CCCn2cc(nn2)CO[C@H]1CN(C)C(=O)Nc1ccccc1C(F)(F)F	nt	0.5	nt	3.1	nt	nt
SMILES	CHOP inhibitor	iPSC survival up	UPR CHOP act	H9c2 protect	XBP1 UPR activ	CHOP inh conf
Cc1ccc(S(=O)(=O)NC2CCCCCCC2)cc1	nt	-0.2	-1.0	-11.9	-3.2	nt
O=C(CNC(=O)c1ccc(Br)cc1)OC1CCOC1=O (stereo not given)	nt	-2.9	nt	13.6	nt	nt
CCOC(=O)c1cnc(-n2nc(C)cc2C)nc1Nc1ccc(O)cc1	103.9*	0.0	-5.8	-26.7	-4.3	110.4*
O=C(O)c1ccc(NC(=S)Nc2ccc(S(=O)(=O)Nc3ccccn3)cc2)cc1	nt	0.4	nt	-0.7	nt	nt
COc1ccc(CN(C)C2c3ccccc3-c3ccccc32)cc1	106.1*	-1.7	0.1	-6.3	-2.4	4.8
CC(C)N1CCCC(C)(C(=O)Nc2nc3ccccc3[nH]2)C1 (stereo not given)	nt	1.9	nt	4.8	nt	nt
COc1ccc(/C=N\NC(=O)COc2ccc(C(C)(C)C)cc2)cc1Cn1nc(C)cc1C	109.7*	-0.4	1.6	-15.0	-5.4	104.2*
CCSc1nc2ccccc2n1C(=O)/C=C/c1ccc(OC)c(OC)c1	105.0*	-1.6	2.8	16.4	-2.2	113.7*
O=C(N/N=C/c1cccs1)c1cccc(NC(=O)c2ccc(Cl)cc2)c1	104.4*	nt	-0.8	nt	13.0	117.9*
C[C@H]1COc2cccc(N(C)CCO)c2S(=O)(=O)N1	nt	-0.3	nt	nt	nt	nt
CC(=O)n1cc(/C=N/NC(=O)c2ccc([N+](=O)[O-])cc2)c2ccccc21	nt	-0.4	4.2	10.6	8.2	nt
CCCCn1c(N2CCC(Cc3ccccc3)CC2)nc2c1c(=O)[nH]c(=O)n2C	97.3*	-0.2	4.8	-6.5	1.3	102.7*
O=C1c2[nH]nc(-c3ccccc3O)c2C(c2cccc(Cl)c2)N1Cc1ccco1 (stereo not given)	112.7*	-1.1	3.9	-24.8	-0.1	112.9*
Cc1ccc(C(=O)O/N=C(\N)c2ccccn2)c(Cl)c1	nt	-0.7	-11.8	-16.8	-12.7	nt
CC(=O)Nc1ccccc1/C=C/c1ccc2c(C)cc(C)c(O)c2n1	96.7*	-2.2	0.9	2.2	5.8	23.7
C/C(=N\NC(=O)CC1N=C(Cc2ccccc2)NNC1=O)c1ccc(Cl)cc1Cl (stereo not given)	98.9*	2.1	0.5	10.3	2.7	28.5
CCCCCCn1c2c(c(=N)c3c1CCC3)CCC2	nt	-3.0	-2.4	-9.4	-2.0	nt
Cn1cnc(S(=O)(=O)N2CCCC(c3cc(C(=O)Nc4ccc(F)c(Cl)c4)no3)C2)c1 (stereo not given)	nt	-1.8	nt	6.1	nt	nt
O=C(O)c1cc(N/N=C/c2ccc3c(c2)OCO3)ccc1Cl	1.5	2.0	-3.9	-2.0	-4.3	nt
CN1CCN(C(=S)NC(=O)/C=C/c2cccc3ccccc23)CC1	20.0	-0.1	-0.7	-4.5	-3.2	nt
Cc1nn(-c2ccccc2)c(/N=C/c2ccc(O)cc2)c1-c1ccccc1	104.5*	-2.5	5.7	-13.7	3.9	28.4
CC(C)(C)c1ccc(S(=O)(=O)NCC(=O)Nc2sc3c(c2C(N)=O)CCCC3)cc1	107.4*	-0.9	1.5	-16.4	-0.8	91.5*

Assay outcomes: PubChem BioAssay, several laboratories
